The source of these data is ChEMBL document CHEMBL1649451, “In vivo selection of reduced susceptibility to carbapenems in Acinetobacter baumannii related to ISAba1-mediated overexpression of the natural bla(OXA-66) oxacillinase gene” (2009).

Converted amounts (≈) assume the structure as drawn.

Type in all cases: functional
For experiment [1], the system named is Acinetobacter baumannii. Put plainly: Antimicrobial activity against carbapenem-susceptible Acinetobacter baumannii isolate A1 by Etest method. The gist of the method:
(§1)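 Etest strips on Mueller-Hinton agar, incubated at 37°C; MIC read from strip for clinical A. baumannii isolates A1 and A2 (clonally related, genotyped by ApaI PFGE).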

For experiment [2], the system named is Acinetobacter baumannii. Put plainly: Antimicrobial activity against bla OXA-66 gene-deficient Acinetobacter baumannii isolate A2 by Etest method. The method, boiled down: as §1
Experiment [3] relates to Acinetobacter baumannii. The experiment can be described thus: Antimicrobial activity against carbapenem-resistant Acinetobacter baumannii isolate A2 by Etest method. The gist of the method:
as §1

Broadly, the MIC is the lowest concentration that inhibits growth of the organism. A high value points to weaker potency.

With `CC(C)(O/N=C(\C(=O)N[C@@H]1C(=O)N2C(C(=O)[O-])=C(C[n+]3ccccc3)CS[C@H]12)c1csc(N)n1)C(=O)O` [CEFTAZIDIME], the MIC against Acinetobacter baumannii [1], against Acinetobacter baumannii [2] and against Acinetobacter baumannii [3] was 128 µg/mL (≈ 234 µM) in each case.

In the case of `C[C@@H](O)[C@H]1C(=O)N2C(C(=O)O)=C(SCCNC=N)C[C@H]12` [IMIPENEM ANHYDROUS], the minimal inhibitory concentration (MIC) in the experiment with Acinetobacter baumannii [1] was 2 µg/mL (≈ 6.68 µM); in the experiment on Acinetobacter baumannii [2] it was 0.5 µg/mL (≈ 1.67 µM); against Acinetobacter baumannii [3], 4 µg/mL (≈ 13.4 µM).

Regarding `C[C@@H](O)[C@H]1C(=O)N2C(C(=O)O)=C(S[C@@H]3CN[C@H](C(=O)N(C)C)C3)[C@H](C)[C@H]12` [MEROPENEM], the MIC against Acinetobacter baumannii [1] amounted to 3 µg/mL (≈ 7.82 µM); in the experiment with Acinetobacter baumannii [2] it was 0.5 µg/mL (≈ 1.3 µM); in the experiment with Acinetobacter baumannii [3] it was 6 µg/mL (≈ 15.6 µM).

As for `CO[C@H]1/C=C/O[C@@]2(C)Oc3c(C)c(O)c4c(O)c(c(/C=N/N5CCN(C)CC5)c(O)c4c3C2=O)NC(=O)/C(C)=C\C=C\[C@H](C)[C@H](O)[C@@H](C)[C@@H](O)[C@@H](C)[C@H](OC(C)=O)[C@@H]1C` [RIFAMPIN], the MIC in the experiment on Acinetobacter baumannii [1] was determined as 8 µg/mL (≈ 9.72 µM); against Acinetobacter baumannii [2] it was 128 µg/mL (≈ 156 µM); in the experiment with Acinetobacter baumannii [3], 8 µg/mL (≈ 9.72 µM).
